Data set [1] addresses T1, Tyrosine-protein phosphatase non-receptor type 1 (Mus musculus) (UniProt P35821).
T1 sequence (whole entry): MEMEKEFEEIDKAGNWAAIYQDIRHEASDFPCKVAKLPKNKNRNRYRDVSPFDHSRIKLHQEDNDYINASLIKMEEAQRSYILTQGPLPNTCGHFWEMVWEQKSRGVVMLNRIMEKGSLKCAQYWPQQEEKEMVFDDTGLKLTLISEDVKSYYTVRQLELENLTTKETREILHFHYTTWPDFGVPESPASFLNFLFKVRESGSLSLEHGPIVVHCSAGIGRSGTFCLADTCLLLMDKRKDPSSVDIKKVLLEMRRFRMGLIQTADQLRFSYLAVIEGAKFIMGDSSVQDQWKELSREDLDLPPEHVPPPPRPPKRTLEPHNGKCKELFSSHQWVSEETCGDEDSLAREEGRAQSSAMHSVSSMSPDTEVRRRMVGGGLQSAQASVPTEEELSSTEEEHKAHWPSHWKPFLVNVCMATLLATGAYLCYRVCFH
In words: Inhibition of PTP1B in mouse C2C12 cells assessed as increase in intracellular 2-deoxyglucose uptake using [3H]glucose as substrate at 25 uM after 90 mins by scintillation counting. The format is cell-based. The gist of the method:
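C2C12 myotubes were differentiated and serum-starved 20 h, then treated 90 min with 25 µM compound (1.2% DMSO). Insulin 10 nM for 30 min was the positive control. 0.1 µCi 2-deoxy-D-[3H]glucose in Ringer–Hepes was taken up 15 min at 37 °C. Cells were washed with cold PBS, lysed in 0.2 M NaOH and counted by scintillation, normalized to protein. Mean ± SE of three replicates.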

Data set [2] is filed under the species Homo sapiens. In words: Selectivity ratio of IC50 for human recombinant LMW-PTP IF2 to IC50 for human recombinant LMW-PTP IF1. The gist of the method:
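Recombinant human LMW-PTP IF1 and IF2 (GST cleaved off) were assayed at 37 °C in pH 7.0 β,β-dimethylglutarate/EDTA/DTT buffer. Fixed p-nitrophenylphosphate equal to each isoform's Km was used, with p-nitrophenolate read at 400 nm. IC50 came from fitting vi/v0 against inhibitor concentration to a four-parameter equation. The ratio is IF2 IC50 over IF1 IC50.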

Data set [3] has as its target T2, Tyrosine-protein phosphatase non-receptor type 2 (Homo sapiens, UniProt P17706).
T2 sequence (P17706 whole entry): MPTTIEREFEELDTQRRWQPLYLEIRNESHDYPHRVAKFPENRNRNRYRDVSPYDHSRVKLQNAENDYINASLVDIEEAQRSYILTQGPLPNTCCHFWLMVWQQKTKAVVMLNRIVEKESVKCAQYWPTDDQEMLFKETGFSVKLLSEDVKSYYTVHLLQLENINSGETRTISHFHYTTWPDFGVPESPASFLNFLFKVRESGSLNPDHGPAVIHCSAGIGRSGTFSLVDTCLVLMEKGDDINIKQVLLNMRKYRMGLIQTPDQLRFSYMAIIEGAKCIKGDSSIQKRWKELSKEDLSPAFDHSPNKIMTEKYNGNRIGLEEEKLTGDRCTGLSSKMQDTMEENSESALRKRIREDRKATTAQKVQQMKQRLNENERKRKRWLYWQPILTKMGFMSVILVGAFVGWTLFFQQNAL
The data set is described as follows: Competitive inhibition of human recombinant TCPTP using p-nitrophenylphosphate as substrate by Line-Weaver Burk plot.

Data set [4] deals with T3, Tyrosine-protein phosphatase non-receptor type 1 (Homo sapiens, UniProt P18031).
T3 sequence (P18031 whole entry): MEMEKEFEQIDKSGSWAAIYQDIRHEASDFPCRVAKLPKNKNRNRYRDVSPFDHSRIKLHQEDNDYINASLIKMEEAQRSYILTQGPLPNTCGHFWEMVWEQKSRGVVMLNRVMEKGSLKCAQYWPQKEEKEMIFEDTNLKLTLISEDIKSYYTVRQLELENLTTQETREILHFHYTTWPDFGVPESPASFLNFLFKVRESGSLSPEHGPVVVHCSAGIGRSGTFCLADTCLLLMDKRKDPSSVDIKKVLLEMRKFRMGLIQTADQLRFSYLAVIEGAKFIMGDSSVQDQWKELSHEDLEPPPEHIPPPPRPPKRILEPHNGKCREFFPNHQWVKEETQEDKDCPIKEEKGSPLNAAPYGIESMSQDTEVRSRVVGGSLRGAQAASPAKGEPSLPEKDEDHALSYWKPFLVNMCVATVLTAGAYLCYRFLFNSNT
The data set is described as follows: Competitive inhibition of GST-tagged human recombinant PTP1B expressed in Escherichia coli TB1 using p-nitrophenylphosphate as substrate by Line-Weaver Burk plot. The gist of the method:
(§1)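 Human enzymes were expressed in E. coli TB1 as GST fusions and purified on glutathione-Sepharose. GST was removed by thrombin (3 h, 37 °C), followed by gel filtration. Assays ran at 37 °C in pH 7.0 buffer (0.075 M β,β-dimethylglutarate, 1 mM EDTA, 5 mM DTT) with p-nitrophenylphosphate, read at 400 nm. Initial rates were measured in triplicate at differing substrate and inhibitor levels, and apparent Km was plotted against inhibitor concentration to give Ki.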

Data set [5] concerns the target T4, Low molecular weight phosphotyrosine protein phosphatase (Homo sapiens, UniProt P24666).
T4 sequence (P24666 whole entry): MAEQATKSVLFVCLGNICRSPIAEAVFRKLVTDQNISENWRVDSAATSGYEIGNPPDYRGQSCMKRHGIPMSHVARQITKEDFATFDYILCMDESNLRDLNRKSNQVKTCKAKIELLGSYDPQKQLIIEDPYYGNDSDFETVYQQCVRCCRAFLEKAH
In words: Competitive inhibition of GST-tagged human recombinant LMW-PTP IF1 expressed in Escherichia coli TB1 using p-nitrophenylphosphate as substrate by Line-Weaver Burk plot. In short, it runs like this:
as §1

Data set [6] is filed under the species Homo sapiens. In words: Selectivity ratio of IC50 for human recombinant TCPTP to IC50 for human recombinant PTP1B. In short, it runs like this:
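IC50 values were from initial p-nitrophenylphosphate hydrolysis (400 nm) in pH 7.0 β,β-dimethylglutarate/EDTA/DTT buffer, fitted to a four-parameter equation. PTP1B (recombinant human, GST cleaved) was assayed at 37 °C with substrate at its Km. Commercial recombinant TC-PTP (0.02 µg) was assayed with 2.8 mM p-nitrophenylphosphate, stopped with KOH. The ratio is TC-PTP IC50 over PTP1B IC50.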

Data set [7] has as its system C2C12. In words: Cytotoxicity against mouse C2C12 cells at 25 uM after 2 hrs by MTT assay. It is filed as cell-based. Particulars: c2c12, 2 h. In short, it runs like this:
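C2C12 myoblasts were differentiated 4 days in DMEM/2% horse serum, then serum-starved 20 h. Compounds at 25 µM final (DMSO vehicle) were given for 2 h. MTT was added at 0.5 mg/ml final, 37 °C for 2 h. Cells were lysed in DMSO and formazan read at 570 nm, expressed as % of DMSO control, mean ± SE of three replicates.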
(In general: Tetrazolium assays rely on reduction of a dye to a coloured formazan, in cell work by metabolically active cells.)

Data set [8] has as its target T4, Low molecular weight phosphotyrosine protein phosphatase. The data set is described as follows: Competitive inhibition of GST-tagged human recombinant LMW-PTP IF2 expressed in Escherichia coli TB1 using p-nitrophenylphosphate as substrate by Line-Weaver Burk plot. In short, it runs like this: as §1
Data set [9] deals with T1, Tyrosine-protein phosphatase non-receptor type 1 (Mus musculus). In words: Inhibition of PTP1B in mouse C2C12 cells assessed as increase in insulin receptor beta tyrosine phosphorylation at 25 uM. It is filed as cell-based. In short, it runs like this:
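Differentiated, 20 h serum-starved C2C12 myotubes were exposed to 25 µM compound (1.2% DMSO) for 90 min at 37 °C. Insulin 10 nM for 30 min served as positive control. Lysates in SDS sample buffer were run on SDS-PAGE and western blotted for phospho-IRβ, normalized to actin, in at least three experiments.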

The source made the active and inactive calls. No cut-off for these calls is given here.

One may read the IC50 as the concentration needed to halve the response being measured. On to `O=C(O)c1ccc(CN2C(=O)/C(=C/c3ccc4ccccc4c3)S/C2=N\c2ccc(C(F)(F)F)cc2)cc1`, for which the inhibition entry in data set [1] and in data set [9] was “Active” throughout. Also, the results for the Ratio IC50 in data set [2] and in data set [6] were above 3 and above 2, respectively. For the same molecule, the IC50 in data set [3] was determined as 20.2 µM; in data set [4], 2.4 µM; in data set [5], 5.8 µM; in data set [8], 15.2 µM. In data set [7], the Activity entry is reported as “Non-toxic”.

On to `O=C(O)c1ccc(CN2C(=O)/C(=C/c3cccc(OCc4ccccc4)c3)S/C2=N\c2ccc(C(F)(F)F)cc2)cc1`, for which the inhibition result in data set [1] and in data set [9] was “Active” in each case. For the same molecule, the Ratio IC50 is above 3 in data set [2] and above 2 in [6]. For the same molecule, the IC50 in data set [3] is above 100 µM; in data set [4] it was 5.6 µM; in data set [5], 12 µM; in data set [8], above 150 µM. The Activity entry in data set [7] is “Non-toxic”.

`COc1ccc(/N=C2\S/C(=C\c3cccc(Oc4ccccc4)c3)C(=O)N2Cc2ccc(C(=O)O)cc2)cc1`: in data set [1], the inhibition result was “inactive”. In addition, the Ratio IC50 was above 3 in [2] and above 2 in [6]. Moreover, the concentration for half-maximal inhibition (IC50) is 20.5 µM in [3], 10.9 µM in data set [4], 12 µM in data set [5] and 21.8 µM in [8]. In addition, in [7], the Activity result was “Non-toxic”. In data set [9], the inhibition entry is “Active”.

Take `COc1ccc(/N=C2\S/C(=C\c3ccc4ccccc4c3)C(=O)N2Cc2ccc(C(=O)O)cc2)cc1`: the IC50 in data set [3] came to 27 µM; in [4] it was 9 µM; in data set [5], 11.6 µM; in [8], 11.7 µM. Moreover, the Ratio IC50 in data set [6] is above 2. Further, the Activity entry in data set [7] is reported as “Non-toxic”.

For `COc1ccc(/N=C2\S/C(=C\c3ccc(OCc4ccccc4)cc3)C(=O)N2Cc2ccc(C(=O)O)cc2)cc1`, the inhibition entry in data set [1] and in data set [9] was “inactive” throughout. Besides, the values for the Ratio IC50 in [2] and in data set [6] were 1.4 and above 2, respectively. The 50% inhibitory concentration (IC50) in data set [3] worked out at 9.5 µM; in [4] it was 3 µM; in [5], 6.4 µM; in data set [8] it was 9.1 µM. In addition, the Activity entry in data set [7] was “Non-toxic”.

As for `O=C(O)c1ccc(CN2C(=O)/C(=C/c3ccc(Oc4ccccc4)cc3)S/C2=N\c2ccc(C(F)(F)F)cc2)cc1`, the Ratio IC50 in [2] was above 3; in [6] it was 7.1. Besides, the IC50 in data set [3] is 15.6 µM; in data set [4] it was 2.2 µM; in data set [5], 7.3 µM; in data set [8], 33.2 µM. Further, the Activity result in data set [7] was “Non-toxic”.

A word on the Ki: it is the dissociation constant of the complex between target and ligand, obtained from inhibition or displacement. In the case of `O=C(O)c1ccc(CN2C(=O)/C(=C/c3ccc(OCc4ccccc4)cc3)S/C2=N\c2ccc(C(F)(F)F)cc2)cc1`, the inhibition entry in data set [1] and in data set [9] was “Active” throughout. Also, the Ratio IC50 in data set [2] was above 3; in data set [6] it was above 2. The IC50 in [3] came to 2.2 µM; in data set [4], 1.4 µM; in data set [5], 4 µM; in data set [8], 25.4 µM. Further, in [4], the Ki turned out to be 1.2 µM. Also, the Activity entry in data set [7] is “Non-toxic”.

As to `O=C(O)c1ccc(CN2C(=O)/C(=C/c3cccc(Oc4ccccc4)c3)S/C2=N\c2ccc(C(F)(F)F)cc2)cc1`, the inhibition result in data set [1] was “Active”. For the same molecule, the Ratio IC50 in data set [2] was above 3; in [6], 2. In addition, the IC50 in [3] was 20.6 µM; in data set [4], 10.4 µM; in [5] it was 13.7 µM; in [8], above 150 µM. In data set [7], the Activity result was “Non-toxic”.

Regarding `COc1ccc(/N=C2\S/C(=C\c3cccc(OCc4ccccc4)c3)C(=O)N2Cc2ccc(C(=O)O)cc2)cc1`, the inhibition result in data set [1] is “inactive”. Also, the Ratio IC50 is above 3 in data set [2] and above 2 in data set [6]. Besides, the IC50 stood at 11.6 µM in data set [3], 5.1 µM in data set [4], 9.6 µM in data set [5] and 17.5 µM in [8]. Moreover, the Activity result in data set [7] is recorded as “Non-toxic”. For the same molecule, the inhibition result in data set [9] was “Active”.

As for `COc1ccc(/N=C2\S/C(=C\c3ccc(Oc4ccccc4)cc3)C(=O)N2Cc2ccc(C(=O)O)cc2)cc1`, the inhibition result in [1] was “inactive”. Moreover, the IC50 in [3] was 7.1 µM; in data set [4], 2.5 µM; in data set [5] it was 11.2 µM; in data set [8] it was 18 µM. In addition, in data set [6], the Ratio IC50 was above 2. In addition, the Activity result in [7] is given as “Non-toxic”. The inhibition entry in [9] is “Active”.

The record behind these values is ChEMBL document CHEMBL2010756, “New 4-[(5-arylidene-2-arylimino-4-oxo-3-thiazolidinyl)methyl]benzoic acids active as protein tyrosine phosphatase inhibitors endowed with insulinomimetic effect on mouse C2C12 skeletal muscle cells” (Eur J Med Chem, 2012).
